Among the data in ChEMBL document CHEMBL2057109, “Synthesis, biological evaluation, and molecular docking studies of 2,5-substituted-1,4-benzoquinone as novel urease inhibitors” (Bioorg Med Chem, 2012) are IC50 and inhibition values, retold here.

In general, IC50 refers to the concentration needed to halve the response being measured. As usually defined, the inhibition is the drop in the measured response relative to a control, in per cent.

The target in assay [1] is Urease subunit alpha/Urease subunit beta (Helicobacter pylori (strain ATCC 700392 / 26695) (Campylobacterpylori), UniProt P69996). The assay is described as follows: Inhibition of Helicobacter pylori urease assessed as ammonia production preincubated for 3 hrs measured by indophenol method. An outline of the steps: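 Enzyme came from H. pylori broth cultures (2.0 × 10⁸ CFU/mL), which were pelleted at 5000 g and 4 °C, washed twice in PBS at pH 7.4, and stored at −80 °C. Urease and test compound were pre-incubated for 3 h at room temperature. Ammonia production was then quantified by the Weatherburn indophenol method.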

For assay [2], the target named is Urease subunit alpha/Urease subunit beta (Helicobacter pylori (strain ATCC 700392 / 26695) (Campylobacterpylori)) (UniProt P69996+P14916). The experiment in a line: Inhibition of Helicobacter pylori urease assessed as ammonia production at 100 uM preincubated for 3 hrs measured by indophenol method.

Activity calls are given as the source filed them. No cut-off for these calls is given here.

Sequence of Urease subunit alpha/Urease subunit beta (P69996 whole entry): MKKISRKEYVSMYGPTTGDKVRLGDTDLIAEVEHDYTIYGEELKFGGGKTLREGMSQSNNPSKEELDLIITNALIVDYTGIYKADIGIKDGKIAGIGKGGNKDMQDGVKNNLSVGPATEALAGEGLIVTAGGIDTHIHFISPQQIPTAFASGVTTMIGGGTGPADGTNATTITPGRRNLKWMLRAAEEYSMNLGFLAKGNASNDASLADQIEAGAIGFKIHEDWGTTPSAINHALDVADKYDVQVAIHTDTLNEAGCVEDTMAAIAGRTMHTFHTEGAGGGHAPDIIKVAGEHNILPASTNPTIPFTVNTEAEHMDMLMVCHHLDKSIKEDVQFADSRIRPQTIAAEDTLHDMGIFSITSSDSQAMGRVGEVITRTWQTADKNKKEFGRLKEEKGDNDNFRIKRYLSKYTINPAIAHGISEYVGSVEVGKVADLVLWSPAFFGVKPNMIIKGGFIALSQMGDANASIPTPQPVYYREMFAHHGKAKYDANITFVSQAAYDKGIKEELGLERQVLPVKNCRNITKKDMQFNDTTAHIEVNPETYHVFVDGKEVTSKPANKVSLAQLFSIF
Sequence of Urease subunit alpha/Urease subunit beta (P14916 whole entry, further chain): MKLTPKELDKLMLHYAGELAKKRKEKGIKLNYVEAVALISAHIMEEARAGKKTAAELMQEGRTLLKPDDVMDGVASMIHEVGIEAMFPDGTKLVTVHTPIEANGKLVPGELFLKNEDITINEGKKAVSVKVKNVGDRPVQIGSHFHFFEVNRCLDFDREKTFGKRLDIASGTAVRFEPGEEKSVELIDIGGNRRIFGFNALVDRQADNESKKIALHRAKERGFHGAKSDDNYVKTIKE
Sequence of Urease subunit alpha/Urease subunit beta (Helicobacter pylori (strain ATCC 700392 / 26695) (Campylobacterpylori)) (P14916 whole entry, looked up): as the sequence (P14916 whole entry, further chain) above
Sequence of Urease subunit alpha/Urease subunit beta (Helicobacter pylori (strain ATCC 700392 / 26695) (Campylobacterpylori)) (P69996 whole entry, looked up): as the sequence (P69996 whole entry) above

Turning to `CC(=O)NO` [ACETOHYDROXAMIC ACID], the IC50 in assay [1] worked out at 46.3 µM. Also, the inhibition in assay [2] stood at 85.2%.

For the compound `O=C1C=C(NCCN2CCOCC2)C(=O)C=C1NCCN1CCOCC1`, the IC50 in assay [1] is 27.3 µM. Further, in assay [2], the inhibition was 81.6%.

In the case of `O=C1C=C(NC2CCCCC2)C(=O)C=C1NC1CCCCC1`, in assay [1], the IC50 is 41.5 µM. Further, the inhibition in assay [2] came to 62.7%.

Regarding `O=C1C=C(NC2CCCC2)C(=O)C=C1NC1CCCC1`, the IC50 in assay [1] was 35.4 µM. For the same compound, in assay [2], the inhibition turned out to be 68.8%.

With `O=C1C=C(NCCNc2ccccc2)C(=O)C=C1NCCNc1ccccc1`, the inhibition result in assay [2] is “inactive”.

Consider `O=C1C=C(NC2CC2)C(=O)C=C1NC1CC1`, for which, in assay [2], the inhibition result is “inactive”.

Consider `CC(C)NC1=CC(=O)C(NC(C)C)=CC1=O`, for which, in assay [2], the inhibition result is “inactive”.
